Legend:
Rattus norvegicus = organism: Rattus norvegicus; test: Inhibition of quipazine-induced head twitches in rats after 2 hrs of pretreatment; format: functional
Summary of the method: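 Test drug was given sc or po to rats 2 or 24 h before quipazine (15 µmol/kg, sc). Head twitches were counted 30-40 min after quipazine, at least four animals per dose. Counts were expressed as percent of a quipazine-only control group.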

[1] = molecular target: Serotonin 2 (5-HT2) receptor (Rattus norvegicus, UniProt P30994+P08909+P14842); test: Displacement of [3H]ketanserin from 5-hydroxytryptamine 2 receptor in rat cortical membranes; format: cell membranes, Membrane
Summary of the method: (§1)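 Radioligand displacement from rat brain membranes: 3H-ketanserin on cortical membranes (5-HT2), 3H-prazosin on whole brain membranes (alpha1), 3H-spiperone on striatal membranes (D2). Two full concentration-effect curves per compound, each with five test drug concentrations in triplicate spanning three decades. IC50 estimated from curves on a log-concentration scale. Outliers beyond 3 times the sd-ratio were discarded after extra determinations.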

[2] = molecular target: T1, Adrenergic receptor alpha-1 (Rattus norvegicus, UniProt P15823+P23944+P43140); test: Displacement of [3H]prazosin from alpha-1 adrenoceptors in whole rat brain membranes; format: cell membranes; summary of the method: as §1
T1 sequence (P15823 whole entry): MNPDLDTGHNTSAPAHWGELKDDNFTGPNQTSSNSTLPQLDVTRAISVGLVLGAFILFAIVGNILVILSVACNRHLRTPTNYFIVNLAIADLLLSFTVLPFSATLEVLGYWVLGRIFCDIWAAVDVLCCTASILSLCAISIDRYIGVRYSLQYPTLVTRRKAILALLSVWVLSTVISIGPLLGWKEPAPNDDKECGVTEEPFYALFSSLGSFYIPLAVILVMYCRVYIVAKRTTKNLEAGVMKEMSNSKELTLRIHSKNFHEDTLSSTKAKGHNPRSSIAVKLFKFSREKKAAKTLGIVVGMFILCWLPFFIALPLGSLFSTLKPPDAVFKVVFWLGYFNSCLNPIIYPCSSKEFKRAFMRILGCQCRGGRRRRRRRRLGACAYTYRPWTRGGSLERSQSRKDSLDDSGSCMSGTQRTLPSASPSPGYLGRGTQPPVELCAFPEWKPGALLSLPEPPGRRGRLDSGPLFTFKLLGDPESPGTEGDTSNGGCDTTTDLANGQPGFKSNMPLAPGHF
T1 sequence (P23944 whole entry): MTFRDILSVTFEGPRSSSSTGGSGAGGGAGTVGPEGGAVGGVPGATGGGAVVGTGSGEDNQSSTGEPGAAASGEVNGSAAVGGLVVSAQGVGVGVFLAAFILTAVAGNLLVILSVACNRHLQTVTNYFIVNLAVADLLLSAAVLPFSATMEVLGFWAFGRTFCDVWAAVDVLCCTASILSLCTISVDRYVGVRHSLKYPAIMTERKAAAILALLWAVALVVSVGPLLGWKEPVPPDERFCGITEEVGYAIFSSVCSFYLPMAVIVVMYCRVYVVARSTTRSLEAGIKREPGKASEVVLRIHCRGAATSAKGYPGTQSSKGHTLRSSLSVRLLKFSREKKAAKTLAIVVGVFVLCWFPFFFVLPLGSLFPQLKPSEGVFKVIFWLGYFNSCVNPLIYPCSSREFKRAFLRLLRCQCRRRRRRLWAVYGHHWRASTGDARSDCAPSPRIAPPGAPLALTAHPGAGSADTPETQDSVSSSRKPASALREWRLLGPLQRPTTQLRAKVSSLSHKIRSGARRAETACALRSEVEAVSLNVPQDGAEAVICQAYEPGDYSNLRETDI
T1 sequence (P43140 whole entry): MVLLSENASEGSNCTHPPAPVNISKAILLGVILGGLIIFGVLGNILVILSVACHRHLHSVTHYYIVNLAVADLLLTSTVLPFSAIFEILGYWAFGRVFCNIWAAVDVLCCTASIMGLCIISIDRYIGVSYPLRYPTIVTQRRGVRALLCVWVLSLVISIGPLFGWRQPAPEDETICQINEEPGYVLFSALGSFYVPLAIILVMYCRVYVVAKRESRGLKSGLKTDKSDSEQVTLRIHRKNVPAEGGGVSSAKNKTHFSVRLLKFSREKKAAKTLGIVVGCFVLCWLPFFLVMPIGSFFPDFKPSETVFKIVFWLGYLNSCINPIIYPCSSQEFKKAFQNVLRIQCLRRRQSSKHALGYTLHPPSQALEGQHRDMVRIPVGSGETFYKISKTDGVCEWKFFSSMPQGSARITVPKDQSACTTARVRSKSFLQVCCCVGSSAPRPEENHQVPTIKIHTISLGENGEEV

D(2) dopamine receptor = D(2) dopamine receptor (Rattus norvegicus, UniProt P61169); test: Displacement of [3H]spiperone from dopamine D2 receptors in rat striatal membranes; format: cell membranes, Membrane; summary of the method: as §1
[3] = Rattus norvegicus, read-out: ED50

Sequence of D(2) dopamine receptor (P61169 whole entry): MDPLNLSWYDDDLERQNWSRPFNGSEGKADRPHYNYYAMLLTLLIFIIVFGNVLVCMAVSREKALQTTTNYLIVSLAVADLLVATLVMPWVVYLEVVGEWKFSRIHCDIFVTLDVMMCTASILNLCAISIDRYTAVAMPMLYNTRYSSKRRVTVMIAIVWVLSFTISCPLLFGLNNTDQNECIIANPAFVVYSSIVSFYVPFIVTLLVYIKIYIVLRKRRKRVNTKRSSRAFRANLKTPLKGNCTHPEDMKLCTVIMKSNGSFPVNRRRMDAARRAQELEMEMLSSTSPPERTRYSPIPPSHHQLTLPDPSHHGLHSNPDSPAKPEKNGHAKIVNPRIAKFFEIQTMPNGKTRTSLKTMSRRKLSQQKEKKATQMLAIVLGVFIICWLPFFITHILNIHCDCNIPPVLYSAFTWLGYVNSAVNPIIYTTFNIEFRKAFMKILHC

SMILES	ED50 (Rattus norvegicus; [3]) [µmol/kg]	IC50 [1] [µM]	IC50 [2] [µM]	IC50 (D(2) dopamine receptor) [µM]	ED50 (Rattus norvegicus) [µM/kg]
CCN1CCN(CCN2CCN(C3CC(c4ccc(F)cc4)c4cc(Cl)ccc43)CC2)C1=O.O=C(O)/C=C\C(=O)O.O=C(O)/C=C\C(=O)O (configuration not stated)	0.042	0.0026	0.24	–	–
OCCN1CCN(C2CC(c3ccc(F)cc3)c3ccc(Cl)cc32)CC1 (configuration not stated)	0.039	0.0026	0.026	0.02	–
O=C(O)/C=C\C(=O)O.O=C(O)/C=C\C(=O)O.O=C1N(CCO)CCN1CCN1CCN(C2CC(c3ccc(F)cc3)c3cc(Cl)ccc32)CC1 (configuration not stated)	1.1	0.0061	0.71	–	–
O=C(O)/C=C\C(=O)O.O=C(O)/C=C\C(=O)O.O=C1NCCCN1CCN1CCN(C2CC(c3ccc(F)cc3)c3cc(F)ccc32)CC1 (single isomer, unassigned; (-))	–	0.057	–	4	–
O=C(O)/C=C\C(=O)O.O=C(O)/C=C\C(=O)O.O=C1NCCCN1CCN1CCN(C2CC(c3ccc(F)cc3)c3cc(Cl)ccc32)CC1 (stereo in doubt; (+)-41)	–	0.12	–	1.7	–
Cc1ccc2c(c1)C(c1ccc(F)cc1)CC2N1CCN(CCO)CC1.O=C(O)/C=C\C(=O)O.O=C(O)/C=C\C(=O)O (configuration not stated)	> 2.1	0.012	0.27	1.1	–
O=C(O)/C=C\C(=O)O.O=C(O)/C=C\C(=O)O.OCCN1CCN(C2CC(c3ccc(F)cc3)c3cccc(Cl)c32)CC1 (configuration not stated)	1.3	0.015	0.038	0.046	–
CC(C)N1CCN(CCN2CCN(C3CC(c4ccc(Cl)cc4)c4cc(Cl)ccc43)CC2)C1=O.O=C(O)/C=C\C(=O)O (configuration not stated)	2.9	0.015	0.18	–	–
Cc1nc2sccn2c(=O)c1CCN1CCN(C2CC(c3ccc(F)cc3)c3cc(Cl)ccc32)CC1.O=C(O)/C=C\C(=O)O.O=C(O)/C=C\C(=O)O (configuration not stated)	1.9	0.019	0.024	0.065	–
Cc1ccc2c(c1)C(c1ccc(F)cc1)CC2N1CCN(CCN2CCN(C(C)C)C2=O)CC1.O=C(O)/C=C\C(=O)O.O=C(O)/C=C\C(=O)O (configuration not stated)	0.2	0.003	0.12	0.45	–
Cl.Cl.Fc1ccc(C2CC(N3CCN(CCN4CCCNC4=S)CC3)c3ccc(F)cc32)cc1 (racemic)	–	0.042	–	2.9	–
OCCN1CCN(C2CC(c3ccc(F)cc3)c3cc(F)ccc32)CC1 (configuration not stated)	–	0.021	0.15	1.1	0.35
Cc1ccc(C2CC(N3CCN(CCN4CCN(C(C)C)C4=O)CC3)c3ccc(Cl)cc32)cc1.O=C(O)/C=C\C(=O)O (configuration not stated)	> 3.5	0.011	0.06	–	–
O=C1NCCN1CCN1CCN(C2CC(c3ccc(F)cc3)c3cc(Cl)ccc32)CC1 (configuration not stated)	0.34	0.0029	0.2	–	–
O=C(O)/C=C\C(=O)O.O=C(O)/C=C\C(=O)O.O=C1N(CCN2CCN(C3CC(c4ccc(F)cc4)c4cc(Cl)ccc43)CC2)CCN1c1ccccc1 (configuration not stated)	> 6.7	0.044	0.31	–	–
Cl.Cl.O=C1OCCN1CCN1CCN(C2CC(c3ccc(F)cc3)c3cc(Cl)ccc32)CC1 (configuration not stated)	2	0.023	0.14	0.55	–
O=C(O)/C=C\C(=O)O.O=C(O)/C=C\C(=O)O.Oc1nc2ccccc2n1CCN1CCN(C2CC(c3ccc(F)cc3)c3cc(Cl)ccc32)CC1 (configuration not stated)	0.21	0.0056	0.066	0.11	–

SMILES	ED50 (Rattus norvegicus; [3]) [µmol/kg]	IC50 [1] [µM]	IC50 [2] [µM]	IC50 (D(2) dopamine receptor) [µM]	ED50 (Rattus norvegicus) [µM/kg]
Cl.Cl.OCCN1CCN(C2CC(c3ccc(F)cc3)c3cc(F)ccc32)CC1 (single isomer, unassigned; (+))	–	0.012	0.072	0.33	0.33
CC(C)N1CCN(CCN2CCN(C3CC(c4ccc(F)cc4)c4cc(Br)ccc43)CC2)C1=O.O=C(O)/C=C\C(=O)O.O=C(O)/C=C\C(=O)O (configuration not stated)	0.098	0.0064	0.27	–	–
CSc1ccc2c(c1)C(c1ccc(F)cc1)CC2N1CCN(CCN2CCN(C(C)C)C2=O)CC1 (configuration not stated)	> 3.4	0.004	0.25	–	–
CC(C)N1CCN(CCN2CCN(C3CC(c4ccc(F)cc4)c4cc(Cl)ccc43)CC2)C1=O.O=C(O)/C=C\C(=O)O.O=C(O)/C=C\C(=O)O (stereo in doubt; 20)	–	0.0039	0.26	–	0.06
Fc1ccc(C2CC(N3CCN(CCN4CCCN=C4S)CC3)c3ccc(Cl)cc32)cc1.O=C(O)/C=C\C(=O)O.O=C(O)/C=C\C(=O)O (configuration not stated)	0.048	0.0015	0.17	0.093	–
Cl.Cl.Fc1ccc(C2CC(N3CCN(CCN4CCCNC4=S)CC3)c3ccc(Cl)cc32)cc1 (stereo in doubt; (+)-39)	–	0.021	0.35	0.49	–
O=C(O)/C=C\C(=O)O.O=C(O)/C=C\C(=O)O.O=C1NCCN1CCCN1CCN(C2CC(c3ccc(F)cc3)c3cc(Cl)ccc32)CC1 (configuration not stated)	0.91	0.01	0.073	0.16	–
OCCN1CCN(C2CC(c3ccc(F)cc3)c3c(Cl)cccc32)CC1 (configuration not stated)	0.82	0.04	0.03	0.22	–
Cl.Cl.OCCN1CCN(C2CC(c3ccc(F)cc3)c3cc(F)ccc32)CC1 (stereo in doubt; (-)-13)	–	0.5	1.1	22	>2.8
Cl.Cl.O=C1CCCN1CCN1CCN(C2CC(c3ccc(F)cc3)c3cc(Cl)ccc32)CC1 (configuration not stated)	2.7	0.01	0.37	0.5	–
CC(C)N1CCN(CCN2CCN(C3CC(c4ccc(F)cc4)c4cc(C(F)(F)F)ccc43)CC2)C1=O.O=C(O)/C=C\C(=O)O.O=C(O)/C=C\C(=O)O (configuration not stated)	0.13	0.0037	0.37	–	–
CC(C)N1CCN(CCN2CCN(C3CC(c4cccc(F)c4)c4cc(Cl)ccc43)CC2)C1=O.O=C(O)/C=C\C(=O)O (configuration not stated)	–	0.026	0.97	–	–
CC(C)N1CCN(CCN2CCN(C3CC(c4ccccc4F)c4cc(Cl)ccc43)CC2)C1=O.O=C(O)/C=C\C(=O)O.O=C(O)/C=C\C(=O)O (configuration not stated)	2.1	0.0035	0.67	–	–
CC(C)N1CCN(CCN2CCN(C3CC(c4ccccc4)c4cc(Cl)ccc43)CC2)C1=O.O=C(O)/C=C\C(=O)O.O=C(O)/C=C\C(=O)O (configuration not stated)	1	0.0099	0.51	–	–
Cl.Cl.OCCN1CCN(C2CC(c3ccc(F)cc3)c3cc(Cl)ccc32)CC1 (stereo in doubt; 10)	–	0.025	0.23	–	0.23
CN1CCN(CCN2CCN(C3CC(c4ccc(F)cc4)c4cc(Cl)ccc43)CC2)C1=O.O=C(O)/C=C\C(=O)O (configuration not stated)	0.093	0.0028	0.6	–	–
O=C(O)/C=C\C(=O)O.O=C(O)/C=C\C(=O)O.OCCN1CCN(C2CC(c3ccc(F)cc3)c3cc(C(F)(F)F)ccc32)CC1 (configuration not stated)	1	0.0089	0.38	–	–
